From ChEMBL document CHEMBL4842338, “System-oriented optimization of multi-target 2,6-diaminopurine derivatives: Easily accessible broad-spectrum antivirals active against flaviviruses, influenza virus and SARS-CoV-2” (Eur J Med Chem, 2021)
Calls of active or inactive are those of the source. The rule behind the calls is not given here.

Legend:
dengue virus type 2 [1] = test: Antiviral activity against Dengue virus serotype 2 New Guinea C infected in pre-seeded Huh-7 cells assessed as inhibition of viral replication incubated for 72 hrs by immunodetection based secondary yield reduction assay; format: functional, organism-based
Zika virus = test: Antiviral activity against Zika virus H/PF/2013 infected in pre-seeded Huh-7 cells assessed as inhibition of viral replication incubated for 72 hrs by immunodetection based secondary yield reduction assay; format: functional, organism-based; conditions: H/PF/2013, Huh-7, 72 h
[2] = Selectivity index, ratio of CC50 for human Huh-7 cells to IC50 for Zika virus H/PF/2013 infected in pre-seeded Huh-7 cells assessed as inhibition of viral replication incubated for 72 hrs by immunodetection based secondary yield reduction assay; format: toxicity, cell-based; conditions: read-out: Selectivity Index
[3] = (§1) Cytotoxicity against human Huh-7 cells assessed as reduction in cell viability by Celltiter-Glo luminescent cell viability assay; format: cell-based; conditions: Huh-7 cells
How it was run: (§2)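 Compound-exposed cells assessed by CellTiter-Glo luminescence versus DMSO control; CC50 from dose-response.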

[4] = Selectivity index, ratio of CC50 for human Huh-7 cells to IC50 for Dengue virus serotype 2 New Guinea C infected in pre-seeded Huh-7 cells assessed as inhibition of viral replication incubated for 72 hrs by immunodetection based secondary yield reduction assay; format: toxicity, cell-based; conditions: read-out: Selectivity Index
Huh-7 = test: as §1; format: cell-based; conditions: huh-7; how it was run: as §2
CDK9/cyclin T1 = CDK9/cyclin T1 (Homo sapiens, UniProt P50750); test: Inhibition of human full length CDK9/ His-tagged cT1 assessed as residual activity at 5 uM using CDKtide as a substrate in the presence of BSA incubated for 10 mins by scintillation counting analysis relative to control; format: protein-complex assay; conditions: full length CDK9/His-tagged cyclin T1 complex, probe CDKtide, read-out: Activity
CDK9/cyclin T1, sequence (O60563 whole entry): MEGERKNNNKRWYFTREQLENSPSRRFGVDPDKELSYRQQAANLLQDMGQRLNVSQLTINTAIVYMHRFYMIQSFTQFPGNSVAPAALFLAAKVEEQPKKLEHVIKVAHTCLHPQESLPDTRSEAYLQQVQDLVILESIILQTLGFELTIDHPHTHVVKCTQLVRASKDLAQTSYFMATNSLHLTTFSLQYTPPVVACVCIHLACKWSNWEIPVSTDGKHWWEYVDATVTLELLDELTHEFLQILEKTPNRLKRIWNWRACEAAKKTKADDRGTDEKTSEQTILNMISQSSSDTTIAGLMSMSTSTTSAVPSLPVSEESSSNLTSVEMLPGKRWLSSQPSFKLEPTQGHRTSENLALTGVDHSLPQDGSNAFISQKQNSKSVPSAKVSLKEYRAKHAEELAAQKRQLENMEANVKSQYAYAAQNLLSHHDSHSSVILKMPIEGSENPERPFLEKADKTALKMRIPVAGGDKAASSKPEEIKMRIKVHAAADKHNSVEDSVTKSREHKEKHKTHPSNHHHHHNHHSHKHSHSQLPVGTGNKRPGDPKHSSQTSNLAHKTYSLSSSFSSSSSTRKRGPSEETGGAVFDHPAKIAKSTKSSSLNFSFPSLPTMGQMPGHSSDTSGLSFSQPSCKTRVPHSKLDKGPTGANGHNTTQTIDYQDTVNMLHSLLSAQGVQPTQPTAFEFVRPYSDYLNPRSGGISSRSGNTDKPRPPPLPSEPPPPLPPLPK
CDK9/cyclin T1, sequence (P50750 whole entry): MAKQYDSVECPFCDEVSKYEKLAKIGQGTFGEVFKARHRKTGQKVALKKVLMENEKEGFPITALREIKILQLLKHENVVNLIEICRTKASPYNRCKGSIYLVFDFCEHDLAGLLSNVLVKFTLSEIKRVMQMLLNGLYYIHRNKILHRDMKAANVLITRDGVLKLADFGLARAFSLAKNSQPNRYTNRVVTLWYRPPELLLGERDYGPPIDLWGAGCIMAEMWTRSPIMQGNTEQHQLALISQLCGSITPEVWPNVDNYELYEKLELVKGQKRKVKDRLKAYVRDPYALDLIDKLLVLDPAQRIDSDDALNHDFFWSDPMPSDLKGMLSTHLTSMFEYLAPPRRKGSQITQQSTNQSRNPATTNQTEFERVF
How it was run: (§3)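 Compounds at fixed 5 μM; 10–50 ng kinase, substrate and NP-40/BSA per supplementary table, 10 μL at 30 °C for 10 min in low-binding tubes. Reactions spotted on filter, dried, scintillation counted. Mean ± SD of two independent experiments.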

[5] = biological target: Abl (Tyrosine-protein kinase ABL1) (Homo sapiens, UniProt P00519); test: Inhibition of human recombinant N terminal His6 tagged Abl (27 to end residue) assessed as residual activity at 5 uM using KKGEAIYAADFA-NH2 as a substrate in the presence of NP-40 incubated for 10 mins by scintillation counting analysis relative to control; conditions: probe KKGEAIYAADFA-NH2, read-out: Activity; how it was run: as §3
Abl (Tyrosine-protein kinase ABL1), sequence (P00519 whole entry): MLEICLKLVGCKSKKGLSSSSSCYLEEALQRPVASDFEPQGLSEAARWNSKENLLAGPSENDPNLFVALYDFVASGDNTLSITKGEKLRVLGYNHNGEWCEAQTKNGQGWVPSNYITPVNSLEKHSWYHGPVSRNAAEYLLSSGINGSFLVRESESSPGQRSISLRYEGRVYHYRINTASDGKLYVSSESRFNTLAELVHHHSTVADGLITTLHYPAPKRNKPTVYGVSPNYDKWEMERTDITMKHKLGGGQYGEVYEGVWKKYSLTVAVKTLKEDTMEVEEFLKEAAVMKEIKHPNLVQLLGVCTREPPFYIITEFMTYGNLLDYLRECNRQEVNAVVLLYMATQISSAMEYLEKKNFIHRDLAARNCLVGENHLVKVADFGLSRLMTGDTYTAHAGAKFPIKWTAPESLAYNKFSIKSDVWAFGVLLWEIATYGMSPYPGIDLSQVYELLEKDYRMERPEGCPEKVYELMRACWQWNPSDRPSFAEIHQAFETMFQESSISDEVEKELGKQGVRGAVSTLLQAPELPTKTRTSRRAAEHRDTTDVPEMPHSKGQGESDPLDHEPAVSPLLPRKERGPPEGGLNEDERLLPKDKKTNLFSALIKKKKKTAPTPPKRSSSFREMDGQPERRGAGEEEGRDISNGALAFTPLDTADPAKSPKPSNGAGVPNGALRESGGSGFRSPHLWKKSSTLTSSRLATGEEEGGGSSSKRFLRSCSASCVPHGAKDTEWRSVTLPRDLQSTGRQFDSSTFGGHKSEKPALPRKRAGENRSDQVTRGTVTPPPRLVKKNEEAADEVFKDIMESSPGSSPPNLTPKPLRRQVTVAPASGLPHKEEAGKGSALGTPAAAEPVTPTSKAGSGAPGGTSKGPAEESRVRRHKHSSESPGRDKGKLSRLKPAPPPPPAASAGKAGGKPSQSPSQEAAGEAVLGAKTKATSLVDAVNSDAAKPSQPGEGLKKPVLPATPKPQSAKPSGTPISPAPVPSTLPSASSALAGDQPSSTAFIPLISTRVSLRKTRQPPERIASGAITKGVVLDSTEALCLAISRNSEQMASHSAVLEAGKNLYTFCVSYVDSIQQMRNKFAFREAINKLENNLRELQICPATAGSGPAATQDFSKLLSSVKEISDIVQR

[6] = biological target: Src (Proto-oncogene tyrosine-protein kinase Src) (Homo sapiens, UniProt P12931); test: Inhibition of human recombinant N terminal His6 tagged full length Src assessed as residual activity at 5 uM using KVEKIGEGTYGVVYK as a substrate in the presence of NP-40 incubated for 10 mins by scintillation counting analysis relative to control; conditions: probe KVEKIGEGTYGVVYK, read-out: Activity; how it was run: as §3
Src (Proto-oncogene tyrosine-protein kinase Src), sequence (P12931 2-536 limits assumed): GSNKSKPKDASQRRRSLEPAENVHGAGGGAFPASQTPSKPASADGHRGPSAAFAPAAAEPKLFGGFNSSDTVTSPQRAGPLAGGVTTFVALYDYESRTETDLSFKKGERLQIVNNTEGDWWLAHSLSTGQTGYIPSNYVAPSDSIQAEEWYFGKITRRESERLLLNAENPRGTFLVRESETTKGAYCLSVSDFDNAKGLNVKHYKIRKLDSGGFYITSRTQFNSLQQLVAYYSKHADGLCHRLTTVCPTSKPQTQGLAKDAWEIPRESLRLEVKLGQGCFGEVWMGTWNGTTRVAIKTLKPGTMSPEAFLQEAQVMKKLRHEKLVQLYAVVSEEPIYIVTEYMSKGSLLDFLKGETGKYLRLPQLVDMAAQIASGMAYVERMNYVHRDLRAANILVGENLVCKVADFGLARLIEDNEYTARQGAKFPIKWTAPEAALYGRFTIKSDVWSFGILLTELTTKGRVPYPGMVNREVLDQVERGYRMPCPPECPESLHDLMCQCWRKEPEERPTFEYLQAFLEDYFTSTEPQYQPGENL

[7] = Inhibition of full length ZIKA virus NS5 RNA dependent RNA polymerase incubated for 10 mins by picogreen staining based fluorescent analysis (Rvb= 1+/-0.2 uM)
[8] = biological target: PIK3CA (Phosphatidylinositol 4,5-bisphosphate 3-kinase catalytic subunit alpha isoform) (Homo sapiens, UniProt P42336); test: Inhibition of human full length PIK3CA assessed as residual activity at 5 uM using PI:PS (1:3) as a substrate incubated for 10 mins by scintillation counting analysis relative to control; conditions: full length PIK3CA enzyme, probe PI:PS (1:3), read-out: Activity
PIK3CA (Phosphatidylinositol 4,5-bisphosphate 3-kinase catalytic subunit alpha isoform), sequence (P42336 whole entry, canonical isoform): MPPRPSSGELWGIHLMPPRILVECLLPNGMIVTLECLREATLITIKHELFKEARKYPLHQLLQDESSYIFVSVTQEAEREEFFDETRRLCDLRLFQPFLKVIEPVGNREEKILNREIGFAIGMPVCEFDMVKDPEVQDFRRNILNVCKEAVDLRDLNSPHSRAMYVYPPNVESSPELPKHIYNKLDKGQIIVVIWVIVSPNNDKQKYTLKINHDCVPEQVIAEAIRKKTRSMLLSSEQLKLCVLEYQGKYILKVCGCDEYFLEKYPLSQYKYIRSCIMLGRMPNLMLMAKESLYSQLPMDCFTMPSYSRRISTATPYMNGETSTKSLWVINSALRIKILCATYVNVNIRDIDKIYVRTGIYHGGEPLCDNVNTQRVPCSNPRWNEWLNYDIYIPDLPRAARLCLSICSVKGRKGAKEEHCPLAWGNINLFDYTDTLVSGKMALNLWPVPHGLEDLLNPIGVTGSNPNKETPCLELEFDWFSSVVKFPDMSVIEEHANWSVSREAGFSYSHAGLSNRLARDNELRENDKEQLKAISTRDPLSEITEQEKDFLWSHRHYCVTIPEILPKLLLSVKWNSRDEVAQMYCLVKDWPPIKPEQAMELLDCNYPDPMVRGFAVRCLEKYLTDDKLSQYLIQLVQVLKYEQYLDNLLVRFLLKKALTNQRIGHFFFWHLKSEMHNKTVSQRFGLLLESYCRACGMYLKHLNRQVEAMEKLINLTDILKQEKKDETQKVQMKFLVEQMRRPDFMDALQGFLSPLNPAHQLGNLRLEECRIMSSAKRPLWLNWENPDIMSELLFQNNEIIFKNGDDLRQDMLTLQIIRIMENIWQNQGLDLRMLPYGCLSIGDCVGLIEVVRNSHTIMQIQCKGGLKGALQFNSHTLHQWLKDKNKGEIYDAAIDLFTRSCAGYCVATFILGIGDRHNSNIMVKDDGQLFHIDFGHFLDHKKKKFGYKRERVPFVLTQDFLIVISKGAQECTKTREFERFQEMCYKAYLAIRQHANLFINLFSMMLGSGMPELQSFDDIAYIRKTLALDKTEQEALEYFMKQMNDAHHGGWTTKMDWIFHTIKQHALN
How it was run: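 Radiometric kinase reaction with 10–50 ng enzyme and compound fixed at 5 μM, 10 μL at 30 °C for 10 min. Reactions spotted on filter and counted by scintillation. Residual activity is the mean ± SD of two independent experiments.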

West Nile virus [9] = test: Antiviral activity against West Nile virus lineage 1 (Italy/2009) infected in pre-seeded Huh-7 cells assessed as inhibition of viral replication incubated for 48 hrs by immunodetection based direct yield reduction assay; format: functional, organism-based
[10] = biological target: Fyn (Tyrosine-protein kinase Fyn) (Homo sapiens, UniProt P06241); test: Inhibition of human recombinant N terminal His6 tagged full length Fyn assessed as residual activity at 5 uM using […] as a substrate in the presence of NP-40 incubated for 10 mins by scintillation counting analysis relative to control; conditions: probe […], read-out: Activity; how it was run: as §3
Fyn (Tyrosine-protein kinase Fyn), sequence (P06241 whole entry): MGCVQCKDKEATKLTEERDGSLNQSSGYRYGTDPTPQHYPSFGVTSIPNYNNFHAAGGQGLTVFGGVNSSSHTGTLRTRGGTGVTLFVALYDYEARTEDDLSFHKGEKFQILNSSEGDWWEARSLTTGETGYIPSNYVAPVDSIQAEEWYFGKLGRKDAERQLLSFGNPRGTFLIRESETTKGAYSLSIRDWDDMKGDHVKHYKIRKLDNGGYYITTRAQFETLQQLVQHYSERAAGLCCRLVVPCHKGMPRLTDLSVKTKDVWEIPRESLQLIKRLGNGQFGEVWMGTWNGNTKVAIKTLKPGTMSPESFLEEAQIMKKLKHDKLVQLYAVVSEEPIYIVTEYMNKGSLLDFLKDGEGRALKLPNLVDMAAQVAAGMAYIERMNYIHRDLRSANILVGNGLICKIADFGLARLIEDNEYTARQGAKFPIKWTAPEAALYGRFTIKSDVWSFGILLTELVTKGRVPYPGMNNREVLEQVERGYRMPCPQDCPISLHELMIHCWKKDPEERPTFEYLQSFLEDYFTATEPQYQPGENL

[11] = Selectivity index, ratio of CC50 for human Huh-7 cells to IC50 for West Nile virus lineage 1 (Italy/2009) infected in pre-seeded Huh-7 cells assessed as inhibition of viral replication incubated for 48 hrs by immunodetection based direct yield reduction assay; format: toxicity, cell-based; conditions: read-out: Selectivity Index
How it was run: (§4)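 Direct yield reduction in Huh7 cells (7000/well), infected with 50 TCID₅₀ of DENV or ZIKV, or 25 TCID₅₀ of WNV. Adsorption 1 h at 37 °C, then virus removed and serial compound dilutions added. Incubated 72 h (DENV, ZIKV) or 48 h (WNV). Viral antigen immunodetected on the monolayer. IC₅₀ by non-linear regression, mean of three experiments. SI = CC₅₀ (Huh7, CellTiter-Glo luminescence)/IC₅₀.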

West Nile virus [12] = test: Antiviral activity against West Nile virus lineage 1 (Italy/2009) infected in pre-seeded Huh-7 cells assessed as inhibition of viral replication incubated for 48 hrs by immunodetection based plaque reduction assay; format: functional, organism-based; conditions: Huh-7, 48 h
[13] = Antioxidant activity assessed as inhibition of ABTS radical scavenging activity at 10 uM to 1 mM measured after 10 mins; format: functional
How it was run: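 ABTS radical solution diluted in ethanol (1:100) to A734 0.70; 3.0 mL mixed with 30 μL sample in DMSO at 10 μM–1 mM; A734 read after exactly 10 min; ascorbic acid reference; % scavenging = (A0−As)/A0×100.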

[14] = Inhibition of full length ZIKV NS5-MTase domain using 7MeGpppAC4 as a substrate incubated for 30 mins by filter binding assay; parameters: species or system Zika virus
[15] = Inhibition of full length Dengue virus 2 NS5 RNA dependent RNA polymerase incubated for 10 mins by picogreen staining based fluorescent analysis (Rvb= 0.32+/-0.05 uM); parameters: species or system dengue virus type 2
[16] = Inhibition of DENV NS5-MTase domain using GpppA2'OMe-RNA74 as a substrate incubated for 30 mins by filter binding assay; parameters: species or system dengue virus type 2; conditions: read-out: IC50
How it was run: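 MTase (1 μM) incubated with increasing inhibitor in 40 mM Tris-HCl pH 7.5, 5 mM DTT, 10 μM AdoMet ([3H]-labelled), 0.5 μM GpppA2′OMe-RNA74 substrate, 30 °C for 30 min; stopped in ice-cold 100 μM AdoHcy; DEAE filter binding, scintillation counting.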

[17] = Selectivity index, ratio of CC50 for human Huh-7 cells to IC50 for West Nile virus lineage 1 (Italy/2009) infected in pre-seeded Huh-7 cells assessed as inhibition of viral replication incubated for 48 hrs by immunodetection based plaque reduction assay; format: toxicity, cell-based; conditions: read-out: Selectivity Index
[18] = Inhibition of Dengue virus 2 […] RNA dependent RNA polymerase incubated for 10 mins by picogreen staining based fluorescent analysis (Rvb= 0.27+/-0.03 uM); parameters: species or system dengue virus type 2
[19] = Selectivity index, ratio of CC50 for human Huh-7 cells to IC50 for Dengue virus serotype 2 New Guinea C infected in pre-seeded Huh-7 cells assessed as inhibition of viral replication incubated for 72 hrs by immunodetection based direct yield reduction assay; format: toxicity, cell-based; conditions: read-out: Selectivity Index; how it was run: as §4
dengue virus type 2 [20] = test: Antiviral activity against Dengue virus serotype 2 New Guinea C infected in pre-seeded Huh-7 cells assessed as inhibition of viral replication incubated for 72 hrs by immunodetection based direct yield reduction assay; format: functional, organism-based; conditions: Dengue virus, New Guinea C, Huh-7, 72 h; read-out: IC50
[21] = Dengue virus, New Guinea C, Huh-7, 72 h, read-out: IC50
[22] = West Nile virus, lineage 1 (Italy/2009), Huh-7, 48 h, read-out: IC50

Row | SMILES | IC50 (dengue virus type 2 [1]; [21]) | IC50 (Zika virus) | selectivity ratio at 72 h [2] | selectivity ratio at 72 h [4] | CC50 (Huh-7) | other results
1 | O=C(O)c1cccc(Nc2nc(NCCOc3ccccc3)nc3[nH]cnc23)c1 | 28.2 µM | 29 µM | 7 | 7 |  | CC50 [3]: 200 µM
2 | Fc1cc(F)cc(NNc2nc(NCCOc3ccccc3)nc3[nH]cnc23)c1 |  |  |  |  | 8.5 µM | 
3 | FC(F)(F)c1cc(NNc2nc(NCCOc3ccccc3)nc3[nH]cnc23)cc(C(F)(F)F)c1 |  |  |  |  | 5 µM | 
4 | FC(F)(F)c1cccc(NNc2nc(NCCOc3ccccc3)nc3[nH]cnc23)c1 |  |  |  |  | 7.5 µM | 
5 | CNc1nc(Nc2cccc(F)c2)c2nc[nH]c2n1 | 9.3 µM | 14.7 µM | 6 | 9 | 84 µM | 
6 | OCCNc1nc(Nc2cccc(F)c2)c2nc[nH]c2n1 | 29.8 µM | 8.9 µM | 15 | 5 | 136 µM | 
7 | Oc1cccc(Nc2nc(NCCOc3ccccc3)nc3[nH]cnc23)c1 |  |  |  |  |  | activity at 10 min, 5 µM (CDK9/cyclin T1): > 98%; activity at 10 min, 5 µM [5]: 65%
8 | CNc1nc(Nc2cccc(C(=O)O)c2)c2nc[nH]c2n1 |  | 33.5 µM | 6 |  |  | IC50 (dengue virus type 2 [1]; huh-7): Not Active; CC50 [3]: 200 µM
9 | COc1cc(Nc2nc(NCCOc3ccccc3)nc3[nH]cnc23)cc(OC)c1OC |  |  |  |  | 7.5 µM | 
10 | Fc1cc(F)cc(/N=N/c2nc(NCCOc3ccccc3)nc3[nH]cnc23)c1 |  |  |  |  | 12 µM | 
11 | Fc1cccc(/N=N/c2nc(NCCOc3ccccc3)nc3[nH]cnc23)c1 | 4 µM | 2.8 µM | 7 | 5 | 18.5 µM | activity at 10 min, 5 µM [6]: > 98%; IC50 [7]: > 100 µM; activity at 10 min, 5 µM [8]: 78%; IC50 (West Nile virus [9]; [22]): 0.6 µM; activity at 10 min, 5 µM [10]: 89%; selectivity ratio at 48 h [11]: 28; IC50 (West Nile virus [12]): 0.6 µM; Activity [13]: Active; IC50 [14]: Not Active; IC50 [15]: > 100 µM; activity at 10 min, 5 µM (CDK9/cyclin T1): > 98%; IC50 [16]: 226 µM; selectivity ratio at 48 h [17]: 30; IC50 [18]: > 100 µM; activity at 10 min, 5 µM [5]: > 98%
12 | COC(=O)c1cccc(Nc2nc(NCCOc3ccccc3)nc3[nH]cnc23)c1 |  | 8.2 µM | 12 |  | 100 µM | IC50 (dengue virus type 2 [1]; huh-7): Not Active
13 | FC(F)(F)c1cc(/N=N/c2nc(NCCOc3ccccc3)nc3[nH]cnc23)cc(C(F)(F)F)c1 |  |  |  |  | 7.5 µM | 
14 | Oc1ccc(Nc2nc(NCCOc3ccccc3)nc3[nH]cnc23)cc1O |  | 25 µM | 8 |  |  | IC50 (dengue virus type 2 [1]; huh-7): Not Active; CC50 [3]: 200 µM
15 | CNc1nc(Nc2cccc(C(F)(F)F)c2)c2nc[nH]c2n1 | 3.5 µM |  |  | 57 |  | IC50 (West Nile virus [9]; huh-7): Not Active; selectivity ratio at 72 h [19]: 41; IC50 (dengue virus type 2 [20]): 4.9 µM; CC50 [3]: 200 µM
16 | Nc1ncnc2c1ncn2[C@@H]1O[C@H](C[C@@H](N)CC[C@H](N)C(=O)O)[C@@H](O)[C@H]1O [SINEFUNGIN] |  |  |  |  |  | IC50 ([14]; read-out: IC50): 1.18 µM; IC50 [16]: 0.63 µM
17 | CNc1nc(Nc2cccc(C(=O)OC)c2)c2nc[nH]c2n1 | 18 µM | 8 µM | 25 | 11 |  | CC50 [3]: 200 µM
18 | FC(F)(F)c1ccc(NNc2nc(NCCOc3ccccc3)nc3[nH]cnc23)cc1 |  |  |  |  | 8 µM | 
19 | COC(=O)c1cccc(Nc2nc(NCCO)nc3[nH]cnc23)c1 | 17.5 µM | 6.2 µM | 32 | 11 |  | CC50 [3]: 200 µM
20 | Fc1cccc(Nc2nc(NCCOc3ccccc3)c3nc[nH]c3n2)c1 |  |  |  |  | 8 µM | 
21 | FC(F)(F)c1cccc(Nc2nc(NCCOc3ccccc3)c3nc[nH]c3n2)c1 |  |  |  |  | 6 µM | 
22 | OCCNc1nc(Nc2cccc(C(F)(F)F)c2)c2nc[nH]c2n1 | 4.5 µM | 10.6 µM | 5 | 11 | 50 µM | IC50 (West Nile virus [9]; [22]): 1.9 µM; selectivity ratio at 48 h [11]: 26; IC50 (West Nile virus [12]): 1.5 µM; selectivity ratio at 48 h [17]: 33
23 | FC(F)(F)c1ccc(/N=N/c2nc(NCCOc3ccccc3)nc3[nH]cnc23)cc1 |  |  |  |  | 8 µM | 
